Laboratory results from PMC10644204 (Pharmacology Research & Perspectives, 2023).
Values joined by “and” are separate entries in the source; they are usually repeats but may differ in a detail not shown here. Identical values can stand only once. Like-named read-outs stand apart in the source and are kept apart here.

Columns and labels:
healthy participants = assay: Safety assessments; assay type: in vivo, human
Outline: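 Part 2 healthy participants confined from Day −2 of period 1 to Day 9 of period 4. […] AEs monitored throughout, recording duration, severity, causality and outcome, alongside safety ECGs, laboratory tests, physical examination and vital signs.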

dogs = settings: single dose of GSK'254 17 mg kg^−1, cited from earlier work
HIV‐1 = settings: GSK'254 200 mg QD, treatment-naive people living with HIV-1, phase IIa; cited from earlier work
[1] = GSK'254 200 mg QD, healthy participants, previous studies; cited from earlier work
[2] = GSK'254 200 mg QD, treatment-naive people living with HIV-1; cited from earlier work
[3] = test system: healthy participants and people living with HIV‐1; settings: short-term administration; cited from earlier work
[4] = part 2, GSK'254 100 mg (N = 40)
[5] = part 2, GSK'254 500 mg (N = 40)

With `C=C(C)[C@@H]1CC[C@]2(NCCN3CCS(=O)(=O)CC3)CC[C@]3(C)[C@H](CC[C@@H]4[C@@]5(C)CC=C(C6=CC[C@@](CF)(C(=O)O)CC6)C(C)(C)[C@@H]5CC[C@]43C)[C@@H]12` [GSK'254] the “AE: Gastrointestinal disorders” value (healthy participants; [4]) was 1 (3) n (%), the “AE: General disorders and administration site conditions” value (healthy participants; [4]) was 0 n (%) and the “AE: Immune system disorders” value (healthy participants; [4]) was 0 n (%). For the same compound, the “AE: Infections and infestations” value (healthy participants; [4]) was 0 n (%), the “AE: Maculopapular rash” value (healthy participants; [4]) was 1 (3) n (%) and the “AE: Medical device site dermatitis” value (healthy participants; [4]) was 0 n (%). The “AE: Nausea” value (healthy participants; [4]) was 0 n (%), the “AE: Nervous system disorders” value (healthy participants; [4]) was 0 n (%) and the “AE: Renal and urinary disorders” value (healthy participants; [4]) was 0 n (%). The “AE: Reproductive system and breast disorders” value (healthy participants; [4]) was 0 n (%), the “AE: Respiratory, thoracic, and mediastinal disorders” value (healthy participants; [4]) was 1 (3) n (%) and the “AE: Skin and subcutaneous tissue disorders” value (healthy participants; [4]) was 3 (8) n (%). For the same compound, the “AE: Vessel puncture site pain” value (healthy participants; [4]) was 0 n (%), the “Any AE” value (healthy participants; [4]) was 5 (13) n (%) and the “Any drug-related AE” value (healthy participants; [4]) was 2 n (%) and 2 (5) n (%). The “Drug-related AE: Abdominal pain” value (healthy participants; [4]) was 0 n (%), the “Drug-related AE: Acne” value (healthy participants; [4]) was 2 (5) n (%) and the “Drug-related AE: Diarrhea” value (healthy participants; [4]) was 0 n (%). The “Drug-related AE: Fatigue” value (healthy participants; [4]) was 0 n (%), the “Drug-related AE: Gastrointestinal disorders” value (healthy participants; [4]) was 0 n (%) and the “Drug-related AE: General disorders and administration site conditions” value (healthy participants; [4]) was 0 n (%). The “Drug-related AE: Maculopapular rash” value (healthy participants; [4]) was 0 n (%), the “Drug-related AE: Nausea” value (healthy participants; [4]) was 0 n (%) and the “Drug-related AE: Pruritus” value (healthy participants; [4]) was 1 (3) n (%). The “Drug-related AE: Renal and urinary disorders” value (healthy participants; [4]) was 0 n (%), the “Drug-related AE: Skin and subcutaneous tissue disorders” value (healthy participants; [4]) was 2 (5) n (%) and the “Drug-related AE: Urinary hesitation” value (healthy participants; [4]) was 0 n (%). For the same compound, the “AE: Abdominal pain” value (healthy participants; [5]) was 1 (3) n (%), the “AE: Acne” value (healthy participants; [5]) was 0 n (%) and the “AE: Diarrhea” value (healthy participants; [5]) was 6 n (%) and 6 (15) n (%). The “AE: Gastrointestinal disorders” value (healthy participants; [5]) was 7 (18) n (%), the “AE: General disorders and administration site conditions” value (healthy participants; [5]) was 3 (8) n (%) and the “AE: Immune system disorders” value (healthy participants; [5]) was 0 n (%). For the same compound, the “AE: Infections and infestations” value (healthy participants; [5]) was 1 (3) n (%), the “AE: Maculopapular rash” value (healthy participants; [5]) was 1 (3) n (%) and the “AE: Medical device site dermatitis” value (healthy participants; [5]) was 2 (5) n (%). The “AE: Nausea” value (healthy participants; [5]) was 2 (5) n (%), the “AE: Nervous system disorders” value (healthy participants; [5]) was 1 (3) n (%) and the “AE: Renal and urinary disorders” value (healthy participants; [5]) was 0 n (%). The “AE: Reproductive system and breast disorders” value (healthy participants; [5]) was 0 n (%), the “AE: Respiratory, thoracic, and mediastinal disorders” value (healthy participants; [5]) was 0 n (%) and the “AE: Skin and subcutaneous tissue disorders” value (healthy participants; [5]) was 2 (5) n (%). For the same compound, the “AE: Vessel puncture site pain” value (healthy participants; [5]) was 0 n (%), the “Any AE” value (healthy participants; [5]) was 10 (25) n (%) and the “Any drug-related AE” value (healthy participants; [5]) was 7 n (%) and 7 (18) n (%). For the same compound, the “Drug-related AE: Abdominal pain” value (healthy participants; [5]) was 1 (3) n (%), the “Drug-related AE: Acne” value (healthy participants; [5]) was 0 n (%) and the “Drug-related AE: Fatigue” value (healthy participants; [5]) was 0 n (%). The “Drug-related AE: Gastrointestinal disorders” value (healthy participants; [5]) was 6 (15) n (%), the “Drug-related AE: General disorders and administration site conditions” value (healthy participants; [5]) was 0 n (%) and the “Drug-related AE: Maculopapular rash” value (healthy participants; [5]) was 1 (3) n (%). For the same compound, the “Drug-related AE: Nausea” value (healthy participants; [5]) was 2 (5) n (%), the “Drug-related AE: Pruritus” value (healthy participants; [5]) was 0 n (%) and the “Drug-related AE: Renal and urinary disorders” value (healthy participants; [5]) was 0 n (%). For the same compound, the “Drug-related AE: Skin and subcutaneous tissue disorders” value (healthy participants; [5]) was 1 (3) n (%), the “Drug-related AE: Urinary hesitation” value (healthy participants; [5]) was 0 n (%) and the Maximum concentration (dogs; dog) was 7960 ng/mL. The QT interval effects (dogs; dogs, telemetry) was “minimal QT interval effects were observed in one dog”, the “Mean reduction from baseline in HIV-1 RNA” value (HIV‐1) was 2 log10 copies/mL and the “Geometric mean Cmax” value [1] was 1040 to 1780 ng/mL. For the same compound, the “Geometric mean Cmax” value [2] was 1860 ng/mL and the Tolerability [3] was “generally well tolerated”.
